High-throughput results deposited in PubChem BioAssay by several laboratories.
In the library only some 2% were active in any assay of this set; here they are far more common.
CAL PDZ FP-1 = blocks peptide binding to human CAL PDZ domain; inhibition, % at 20 µM; Q9HD26; purified CAL PDZ, TMR-peptide fluorescence polarization, 1 h; 0.02% of 330,000 active;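 active means highest replicate inhibition of at least 40%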;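 further: plate controls were DMSO neutral control wells for no effect and unlabeled competitor peptide control wells for full effect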
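Assay system – tagged CAL PDZ protein CerCALP, purified · Timing – 1 h at RT · Compound – single point, 20 µM · Measured by – fluorescence polarization from S- and P-plane intensities, G-factor corrected · Evaluation – inhibition from polarization loss · Probe or stimulus – TMR reporter peptide T*-PRC34 · Buffer or medium – pH 7.4 phosphate-saline buffer, reducing agent, detergent, IgG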
CAL PDZ FP-2 = CAL PDZ (human) peptide binding inhibition; Q9HD26; purified CAL PDZ, TMR-peptide fluorescence polarization, 1 h; inhibition, % at 24.9 µM; 0.92% of 300,000 active;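 active means mean inhibition of at least 30% with at least half of replicates also reaching 30%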;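 further: 0% = DMSO neutral control and 100% = excess unlabeled competitor peptide PRC23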
NTR1 agonist = agonists of human neurotensin receptor NTR1. 0.17% of 330,000 active. P30989. AID 493036. NTR1-U2OS beta-arrestin-GFP spot imaging, agonist mode. activation, % at 20 µM;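 active means activation at or above 40% of the spot to cytoplasm intensity ratio, with at least 20 cells analyzed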;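 further: 0% = DMSO without peptide and 100% = 100 nM NTR1 peptide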
PKA-R1A act = activators of PKA-R1A complex | AID 504707 | PKA-R1A dissociation, Cy5-IP20 fluorescence polarization; scaled: DMSO 0%, 113 µM cGMP 100% | P00514+P68181 | activation, % at 11.4 µM | 0.083% of 340,000 active;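 active means percent activation above the mean of all tested compounds plus 3 SD, cut at about 19% in these data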;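 further: higher means more PKAc released from R1A so a rise in polarization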
PKA-R2B act = activates the human PKA-R2B holoenzyme complex; P22694+P31323; PKA-R2B holoenzyme dissociation, Cy5-IP20 fluorescence polarization; R2B truncated from residue 108, S112A mutant; 0% DMSO only, 100% 113 µM cGMP; activation, % at 11.4 µM; 0.079% of 340,000 active;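 active means activation above a cutoff set at the mean over all compounds plus 3 SD, cut at about 18% in these data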;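 further: higher means more holoenzyme dissociation and a rise in polarization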
dFosB act = activators of mouse delta FosB homodimer; P13346; purified delta FosB, TAMRA-CDK5 oligo fluorescence polarization; percent of positive-control signal above neutral wells; activation, % at 25 µM; 0.99% of 340,000 active; AID 493131;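 active means mean activation above about 17%, with every replicate also reaching it, limit read from the data, passing the limit was not always enough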
Target sequence (P13346 whole entry, looked up): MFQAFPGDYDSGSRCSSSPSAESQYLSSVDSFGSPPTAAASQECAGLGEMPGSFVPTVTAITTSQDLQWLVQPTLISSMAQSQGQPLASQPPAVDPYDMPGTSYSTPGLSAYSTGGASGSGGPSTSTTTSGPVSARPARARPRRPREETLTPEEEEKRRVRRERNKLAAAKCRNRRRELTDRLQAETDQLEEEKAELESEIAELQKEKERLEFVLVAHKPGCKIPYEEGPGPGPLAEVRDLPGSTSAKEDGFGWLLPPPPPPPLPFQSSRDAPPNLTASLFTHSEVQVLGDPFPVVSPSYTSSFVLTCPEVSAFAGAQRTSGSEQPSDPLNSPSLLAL
Starred values were filed as active, the others as inactive; / = no result shown.

SMILES	CAL PDZ FP-1	CAL PDZ FP-2	NTR1 agonist	PKA-R1A act	PKA-R2B act	dFosB act
O=c1oc(CCCO)cc2ccccc12	-1	-2	0	-4	4	-4
C[C@H]1CN([C@@H](C)CO)C(=O)CCCn2nncc2CO[C@H]1CN(C)C(=O)c1ccc2ccn(C)c2c1	/	/	/	7	-2	/
CC(CO)NS(=O)(=O)c1ccc(Br)cc1F (centres undefined)	1	40*	/	-14	-9	6
Cn1cc(C(C[N+](=O)[O-])c2ccccc2)c2ccccc21 (centres undefined)	0	7	4	-1	-1	-11
COc1ccc(C)cc1NC(=O)C1CCN(C(=O)C2CC(=O)N(c3ccc(C)cc3)C2)CC1 (centres undefined)	0	5	-2	-14	-2	-10
C=CCn1c(O)c(N=Nc2ccccc2[N+](=O)[O-])c2ccccc21	/	/	/	5	0	/
N#CC(OC(=O)c1ccccc1)c1ccccc1 (centres undefined)	-1	17	/	5	-4	0
C=CCNC(=O)/C(=C/c1ccco1)NC(=O)c1ccc(Br)o1	0	1	4	0	-5	-3
CCN(CC)c1ccc(CNc2nc3ccccc3n2CCN2CCCCC2)cc1	0	43*	10	-7	6	-3
C=CC(=O)Nc1cccc(N(C)c2ccnc(Nc3ccc(N4CCN(C)CC4)cc3)n2)c1	1	-1	/	1	-4	46*
Cc1ccc(C)c(NC(=O)CN(C)C(=O)c2ccc3c(=O)n4c(nc3c2)CCC4)c1	-1	49*	4	-3	-1	2
CCc1ccc(-c2cc(C(=O)NN3CCOCC3)c3ccccc3n2)cc1	/	-6	0	-5	-6	-9
N#Cc1nc(/C=C/c2ccccc2)oc1NCCCN1CCOCC1	0	36*	0	5	-2	4
O=C(Nc1cc(Cl)ccc1N1CCOCC1)c1cccnc1Cl	-1	64*	1	-11	8	-5
O=C1c2c(O)cccc2Cc2cccc(O)c21	0	-4	1	8	-1	26*
C=CCNc1nc2c(c(=O)[nH]c(=O)n2C)n1CCOc1ccccc1	-1	/	3	0	-9	5
CN(C)c1cccc(C(=O)NNC(=O)/C=C/c2cccs2)c1	1	77*	-2	1	1	-5
CCOC(=O)c1ccc2c(c1)C1C=CCC1C(C(=O)O)N2 (centres undefined)	/	/	0	/	/	/
O=C(Nc1ccc(C(=O)N2CCCCC2)cc1)C1CC1	0	42*	/	-7	1	-5
O=C(NNC(=O)c1ccccc1F)c1cccc(-n2cccc2)c1	-2	1	0	7	2	-16
N#CC(CCc1ccccc1[N+](=O)[O-])(CCc1ccccc1[N+](=O)[O-])C(N)=O	0	53*	/	2	-8	-17
O=C(CNCc1ccc(Cl)cc1)Nc1ccc(C(=O)N2CCCCC2)cc1	-1	-2	2	8	13	-15
CN(CCC#N)CC(=O)Nc1ccc(NC(=O)CN(C)CCC#N)cc1	-3	39*	-1	4	-14	-7
OCC1(CCOc2ccccc2)CCN(Cc2cccn2-c2ncccn2)CC1	-1	56*	1	-8	5	-5
COc1ccc(NC(=O)c2c(N)no[n+]2[O-])cc1	-1	-2	-1	-11	0	21*
SMILES	CAL PDZ FP-1	CAL PDZ FP-2	NTR1 agonist	PKA-R1A act	PKA-R2B act	dFosB act
O=C1NC(Cc2ccccc2)c2nc3ccc(F)cc3c(=O)n2-c2cc3ccccc3cc21 (centres undefined)	/	/	/	0	-5	/
CCOC(=O)CCSc1nnc(-c2cccnc2)n1-c1ccccc1OC	1	67*	0	-6	5	1
NC(=O)c1ccccc1[N+](=O)[O-]	0	-4	-2	3	-1	3
CCCNc1c(NS(=O)(=O)c2ccc(C)c(C)c2)c(=O)oc2ccccc12	-1	-3	-1	-6	-3	2
COc1ccc2nc3cc(Cl)ccc3c(Nc3ccc(O)c(CN4CCN(C)CC4)c3)c2c1	6	-3	/	5	-14	124*
O=C1CCC[C@@H]2Cc3nc4ccc(Cl)cc4cc3[C@@H]3CCN1[C@H]23	-2	-28	/	-7	-2	-2
CCCn1c(SCC(=O)N(C)C2CCCCC2)n[nH]c1=O	/	/	/	-1	8	/
Cc1cc(C(=O)COC(=O)/C=C/c2ccco2)c(C)n1C	0	-5	3	3	0	-11
N#C/C(=C\c1cn(Cc2ccccc2)c2ccccc12)C(=O)NCc1ccco1	0	-2	7	0	-11	8
Cc1cc2c(cc1S(=O)(=O)N1CCOCC1)NC(=O)CO2	-3	-4	0	-5	8	1
COc1ccc(CNC(=O)C[C@H]2C[C@H](C(=O)N3CCOCC3)[C@@]3(CCC4CCCC4)c4[nH]c5cc(CCC(=O)N(C)C)ccc5c4CCN3C2=O)cc1OC	0	51*	2	-6	4	-2
O=C(CNC(=O)c1ccc(Br)cc1)OC1CCOC1=O (centres undefined)	/	/	/	-6	-4	/
C=CCNC(=O)c1c(O)c2cccc3c2n(c1=O)CCC3	-1	33*	2	5	-2	-5
C/C(=N\NC(=O)c1cccc(S(=O)(=O)N2CCCC2)c1)c1ccc(C)cc1	-1	-3	2	-1	6	-6
Cc1csc2nc(SCC(=O)Nc3ccccc3F)[nH]c(=O)c12	-3	-2	0	7	6	24*
Cc1ccc(-c2cc(C(F)(F)F)c(C#N)c(=O)[nH]2)cc1	-3	1	0	4	3	10
COC(=O)[C@H](C)N(Cc1ccc(Cl)c(Cl)c1)S(=O)(=O)CCN1CCCC1	-1	35*	-2	-3	1	-3
OCCNc1c2ccccc2nc2ccccc12	-2	-4	0	5	-5	20*
O=C(c1ccc(N2CCCS2(=O)=O)cc1)N1CCN(c2ccccc2)CC1	-2	6	-1	-5	-3	-7
